KCNK3 inh: human KCNK3 channel inhibitors, primary screen, CHO cells, FluxOR thallium flux, B-score | Potassium channel subfamily K member 3 (Homo sapiens), O14649 | FluxOR fluorescence; stronger effect = lower value | B-score at 10 µM | 340,000 compounds, 0.84% hits;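 active = B-score under library mean minus 4 SD, starting fluorescence ratio at most library mean plus 5 SD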;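 note: more negative B-score means stronger inhibition of thallium flux through KCNK3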
Target sequence (O14649 whole entry, looked up): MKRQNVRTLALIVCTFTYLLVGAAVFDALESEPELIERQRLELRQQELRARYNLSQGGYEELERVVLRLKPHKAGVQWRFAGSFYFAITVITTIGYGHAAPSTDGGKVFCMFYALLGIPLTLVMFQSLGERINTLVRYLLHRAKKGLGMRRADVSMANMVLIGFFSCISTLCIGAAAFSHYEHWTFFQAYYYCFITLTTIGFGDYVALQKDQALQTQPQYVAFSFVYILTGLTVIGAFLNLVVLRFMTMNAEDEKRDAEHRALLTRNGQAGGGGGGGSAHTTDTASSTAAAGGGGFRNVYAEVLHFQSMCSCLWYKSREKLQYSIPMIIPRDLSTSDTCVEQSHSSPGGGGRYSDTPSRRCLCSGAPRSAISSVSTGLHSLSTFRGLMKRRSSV
KCNQ1 inh: inhibitors of human KCNQ1 channel, primary screen, cell-based, thallium flux, high-throughput. CHO-K1 KCNQ1, FluxOR thallium flux fluorescence; stronger effect = higher value. B-score at 10 µM. AID 2642, 2010. 310,000 compounds, 1.3% hits. Potassium voltage-gated channel subfamily KQT member 1 (Homo sapiens), P51787;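 active = compounds whose thallium flux B-score, printed positive for inhibition, exceeds three library SD while starting fluorescence stays within three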;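 note: channel opened by potassium depolarization with thallium stimulus after 20 min compound exposure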
KCNK9 inh: KCNK9 potassium channel inhibitors, primary screen, HEK293 cells, thallium flux. FluxOR thallium flux fluorescence; stronger effect = lower value. B-score at 10 µM. Potassium channel subfamily K member 9 (Homo sapiens), Q9NPC2. 310,000 compounds, 1.2% hits;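 active = ratio B-score over 3 SD below the library mean, with starting fluorescence within 5 SD of its mean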;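 note: negative B-score means less thallium flux so channel inhibition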
Target sequence (Q9NPC2 whole entry, looked up): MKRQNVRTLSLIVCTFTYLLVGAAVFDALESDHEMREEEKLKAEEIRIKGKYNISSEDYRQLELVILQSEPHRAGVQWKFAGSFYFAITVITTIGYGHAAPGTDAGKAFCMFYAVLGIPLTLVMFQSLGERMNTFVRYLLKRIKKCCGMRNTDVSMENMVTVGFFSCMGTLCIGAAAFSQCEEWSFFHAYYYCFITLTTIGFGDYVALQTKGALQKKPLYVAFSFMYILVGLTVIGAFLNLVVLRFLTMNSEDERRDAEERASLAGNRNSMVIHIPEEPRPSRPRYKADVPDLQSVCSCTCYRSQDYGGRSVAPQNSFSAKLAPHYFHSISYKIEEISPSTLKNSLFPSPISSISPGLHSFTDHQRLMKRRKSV
hERG rescue: hERG rescue from dofetilide block, primary screen, cell-based, CHO-hERG, FluxOR thallium flux, dofetilide IC70; activation (rescue from dofetilide block), less the hit threshold, % at 10 µM; Voltage-gated inwardly rectifying potassium channel KCNH2 (Homo sapiens), Q12809; dofetilide IC70 present; 310,000 compounds, 0.51% hits;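 active = activation above the mean of controls blocked by dofetilide plus 5 SD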;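 note: thallium influx through hERG after potassium depolarization seen as dye fluorescence rise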
KCNQ1 pot: potentiators or activators of KCNQ1 channel, primary screen, cell-based, thallium flux, high-throughput | B-score at 10 µM | 310,000 compounds, 0.35% hits | Potassium voltage-gated channel subfamily KQT member 1 (Homo sapiens), P51787 | CHO-K1 KCNQ1, thallium flux FluxOR fluorescence; stronger effect = higher value | AID 2648, 2010;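 active = fluorescence ratio B-score, a plate-corrected score, at least three library SD, with initial intensity B-score within 5 SD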
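Doses: Single concentration per compound, DMSO matched to controls | Test system: KCNQ1-transfected CHO-K1 cells | Timing: 90 min dye loading and 20 min compound exposure, both at room temperature | Measured by: Kinetic FluxOR thallium fluorescence, 10-s 1-Hz baseline, 110-s post-stimulus read | Medium: Assay buffer with matched DMSO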
KCNQ1 inh valid: KCNQ1 potassium channel inhibitors, confirmation, cell-based, Tl flux, duplicate. shares compounds with KCNQ1 inh. KCNQ1 cell line, FluxOR thallium flux fluorescence. inhibition, % at 10 µM. 1,600 compounds, 93% hits. AID 588353, 2011;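 active = primary screen active, with duplicate mean exceeding buffer control mean plus 3 SD of buffer wells, cut at about 28% in these data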
CHO Tl flux: thallium flux effects in parental CHO cells, counter-screen for KCNQ1 inhibitor project, cell-based, Tl flux | shares compounds with KCNQ1 inh | parental CHO-K1, FluxOR thallium flux fluorescence ratio; stronger effect = lower value; zero means no signal rise above baseline | fluorescence ratio (Tl flux) at 10 µM | 1,600 compounds, 21% hits | AID 588366, 2011;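 active = mean of duplicate thallium-flux fluorescence ratios in parental host cells more than 5 SD below the buffer control mean, cut at about 0.38 in these data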;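 note: ratio is peak minus minimum fluorescence divided by baseline fluorescence; actives read low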
KCNQ1 APC inh: KCNQ1 channel inhibitors, confirmation, orthogonal assay, cell-based, automated electrophysiology | KCNQ1-CHO cells, automated patch clamp current | shares compounds with KCNQ1 inh | 490 compounds, 20% hits | AID 624120, 2012 | calls only at 10 µM;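 active = KCNQ1 current drop exceeding 3 SD of negative control wells, seen in both duplicate runs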;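 note: steady state current during a 2 s step from -80 to +40 mV; negative values mean current inhibition and positive values mean potentiation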
KCNQ2 inh: KCNQ2 channel inhibition, selectivity assay for KCNQ1 inhibitor project, cell-based | shares compounds with KCNQ1 inh | KCNQ2 cells, FluxOR thallium flux fluorescence | inhibition, % at 10 µM | 1,600 compounds, 71% hits | AID 651746, 2012;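 active = mean percent inhibition of the KCNQ2 thallium signal more than 5 SD above the buffer-only control wells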;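 note: KCNQ2 expressed in CHO cells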
KCNQ1-KCNE1 inh: KCNQ1/KCNE1 channel inhibition, selectivity assay for KCNQ1 inhibitor project, CHO-K1 cells, thallium flux, FluxOR. FluxOR thallium flux fluorescence. 1,600 compounds, 77% hits. inhibition, % at 10 µM. shares compounds with KCNQ1 inh;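 active = mean percent inhibition of duplicate wells above the buffer-only control mean plus 3 SD of those controls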
Each line names hits and unclear results; the compound was inactive in the other large screens (follow-up assays come after a bar, where shown). Most compounds without a hit are left out; they make up all but 3.1% or so of the library.

CC1CCN(c2oc(Cc3cccc4ccccc34)nc2C#N)CC1	KCNQ1 inh 8 | KCNQ1 inh valid 99 | CHO Tl flux inactive | KCNQ2 inh 101% | KCNQ1-KCNE1 inh 112%
CCOC(=O)c1c(C)n(C)c2cc(Br)c(O)c(O)c12	KCNQ1 inh 6 | KCNQ1 inh valid inactive | CHO Tl flux inactive | KCNQ2 inh 59% | KCNQ1-KCNE1 inh inactive
CCC(=O)N(Cc1ccco1)c1nc(C(=O)Nc2ccc(Cl)cc2)c(C)s1	KCNQ1 inh 9 | KCNQ1 inh valid 88 | CHO Tl flux inactive | KCNQ2 inh 63% | KCNQ1-KCNE1 inh 111%
Cc1ccc(Cl)cc1N1CCN(C(=O)CSc2nnc3n2C(C)(C)Cc2ccccc2-3)CC1	KCNK3 inh -9, KCNQ1 inh 17 | KCNQ1 inh valid 148.0 | CHO Tl flux 0.277 | KCNQ2 inh 144.7% | KCNQ1-KCNE1 inh active
Cc1ccccc1Oc1cccc(C(=O)/C(C#N)=C/N(C)C)c1	none
CCN(CC)C(=O)/C(=C\c1cccc([N+](=O)[O-])c1)NC(=O)c1ccco1	none
Fc1ccc(NC(=S)Nc2ccccc2N2CCOCC2)cc1Cl	KCNQ1 inh 9 | KCNQ1 inh valid inactive | CHO Tl flux inactive | KCNQ2 inh inactive | KCNQ1-KCNE1 inh inactive
O=C(Cn1cnc2ccccc21)Nc1ccc(SC(F)F)cc1	KCNQ1 inh 7 | KCNQ1 inh valid 115.0 | CHO Tl flux inactive | KCNQ1 APC inh active | KCNQ2 inh 71.3% | KCNQ1-KCNE1 inh 57.5%
COc1ccc(CN2CCN(C(=O)CCC(=O)Nc3nnc(C4CCCCC4)s3)CC2)cc1F	none
Clc1ccc(CN=C(Nc2ccccc2)NC2CCCCC2)cc1	KCNQ1 inh 8 | KCNQ1 inh valid 48 | CHO Tl flux inactive | KCNQ2 inh inactive | KCNQ1-KCNE1 inh 38%
CC(C)COC(=O)NCCOC(=O)Nc1cccc(Cl)c1	KCNQ1 inh 8 | KCNQ1 inh valid 124 | CHO Tl flux inactive | KCNQ1 APC inh active | KCNQ2 inh 113% | KCNQ1-KCNE1 inh 91%
C/C(=N/NC(N)=S)c1ccc(Br)s1	none
COc1ccc(N2CCc3c(C)nc4c(OC)cc(OC)cc4c32)cc1	KCNK3 inh -10, KCNQ1 inh 6 | KCNQ1 inh valid inactive | CHO Tl flux inactive | KCNQ2 inh inactive | KCNQ1-KCNE1 inh inactive
COc1ccc(-c2nc3cc(C)ccn3c2NCc2ccc3c(c2)OCO3)cc1	KCNQ1 inh 7 | KCNQ1 inh valid 98 | CHO Tl flux inactive | KCNQ1 APC inh inactive | KCNQ2 inh 89% | KCNQ1-KCNE1 inh 136%
O=C(NCc1ccccc1)C(c1ccc(Cl)cc1)N(C(=O)c1csnn1)C1CC1 (configuration not stated)	none
COc1cccc(C2CC(c3cccs3)=NN2C(=O)CSc2nc3c(cnn3-c3ccc(F)cc3)c(=O)[nH]2)c1OC (configuration not stated)	KCNQ1 inh 15 | KCNQ1 inh valid 116 | CHO Tl flux inactive | KCNQ1 APC inh inactive | KCNQ2 inh 71% | KCNQ1-KCNE1 inh 85%
Cc1ccc(S(=O)(=O)c2c(N)n(Cc3ccco3)c3nc4ccccc4nc23)cc1	KCNQ1 inh 7 | KCNQ1 inh valid 99 | CHO Tl flux 0.38 | KCNQ2 inh 74% | KCNQ1-KCNE1 inh 166%
O=C(CNC1CCCCC1)Nc1cc(S(=O)(=O)N2CCOCC2)ccc1Cl	none
COc1ccc(NC(=S)Nc2cccc(C(F)(F)F)c2)c(C)c1	KCNQ1 inh 8 | KCNQ1 inh valid 99 | CHO Tl flux inactive | KCNQ1 APC inh inactive | KCNQ2 inh 100% | KCNQ1-KCNE1 inh 60%
Cc1ccc(NC(=O)CSc2ncnc3ccccc23)cc1S(=O)(=O)N1CCCCCC1	KCNQ1 inh 6 | KCNQ1 inh valid 118 | CHO Tl flux inactive | KCNQ1 APC inh inactive | KCNQ2 inh 127% | KCNQ1-KCNE1 inh 106%
Cc1ccc(S(=O)(=O)N2CCOCC2)cc1C(=O)OCC(=O)NC1CCS(=O)(=O)C1 (configuration not stated)	none
COc1ccc(CN=Cc2[nH]c3ccc(Br)c(Cl)c3c2O)cc1	KCNQ1 inh 7 | KCNQ1 inh valid 116 | CHO Tl flux 0.37 | KCNQ2 inh 111% | KCNQ1-KCNE1 inh 92%
COc1ccccc1CN(C)CC(=O)Nc1cccc2ccccc12	none
CCc1ccc(S(=O)(=O)/N=C2\C=C(NS(=O)(=O)c3ccccc3)C(=O)c3ccccc32)cc1	KCNQ1 inh 12 | KCNQ1 inh valid 97 | CHO Tl flux inactive | KCNQ1 APC inh active | KCNQ2 inh 79% | KCNQ1-KCNE1 inh 94%
CCOC(=O)C1=C(c2ccccc2)NC(SCC(=O)Nc2ccccc2C)=C(C#N)C1c1ccco1 (configuration not stated)	none
CC(OC(=O)c1nn(C)c(=O)c2ccccc12)C(=O)NCc1ccc2c(c1)OCO2 (configuration not stated)	none
Cc1cccc(OCC(=O)Oc2ccc(Cl)cc2)c1	none
CCC(C(=O)Nc1ccccc1N1CCCC1)c1ccccc1 (configuration not stated)	none
CCOC(=O)c1cc(-c2ccccc2)sc1NC(=O)CC(C)C	KCNQ1 inh 6 | KCNQ1 inh valid 100 | CHO Tl flux 0.35 | KCNQ2 inh 127% | KCNQ1-KCNE1 inh 116%
O=C1c2ccccc2C(=O)N1CSc1nnc2c3ccccc3n(CCc3ccccc3)c2n1	KCNQ1 inh 6 | KCNQ1 inh valid 42.5 | CHO Tl flux inactive | KCNQ2 inh 77.7% | KCNQ1-KCNE1 inh inactive
Cc1ccc(-c2cc(-c3ccccc3)c(C#N)c(N)n2)o1	KCNQ1 inh 6 | KCNQ1 inh valid 34 | CHO Tl flux inactive | KCNQ2 inh inactive | KCNQ1-KCNE1 inh 48%
COC(=O)c1nc(NC(=O)c2cc(OC)c(OC)c(OC)c2)n[nH]1	none
COc1cccc(/C=C/c2nc(S(=O)(=O)c3ccccc3)c(N(C)C)o2)c1	none

Compound activity deposited in PubChem BioAssay by Johns Hopkins Ion Channel Center.
